SENP8 block-1 – SENP8 protease inhibitors, primary screen, biochemical, luminescence. Sentrin-specific protease 8 (Homo sapiens), Q96LD8. purified SENP8, Z-RLRGG-aminoluciferin cleavage. inhibition, % at 10 µM. 1.2% of 330,000 active. AID 2540, 2010; in the data active = inhibition above about 50%
Target sequence (Q96LD8 whole entry, looked up): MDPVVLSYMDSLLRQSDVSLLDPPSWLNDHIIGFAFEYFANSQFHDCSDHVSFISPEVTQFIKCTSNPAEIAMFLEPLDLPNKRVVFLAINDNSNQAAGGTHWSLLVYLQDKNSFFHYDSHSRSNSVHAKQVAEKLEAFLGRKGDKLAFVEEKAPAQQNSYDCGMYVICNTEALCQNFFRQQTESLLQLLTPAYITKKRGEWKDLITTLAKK
Platelet DG rel – inhibitors of platelet dense granule secretion, primary screen, cell-based, MLPCN, human platelets. 0.22% of 300,000 active. human platelet-rich plasma, SFLLRN dense granule ATP release, luminescence. inhibition, %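 (compounds screened at 7.5 µM in platelet-rich plasma)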;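 active = mean replicate score, as percent of positive control, at or above 50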
SENP1 FRET inh – human SENP1 catalytic domain inhibitors, primary screen, biochemical, FRET, uHTS; recombinant SENP1 catalytic domain, CyPet-SUMO1-YPet FRET cleavage; inhibition, % at 10 µM; 0.21% of 360,000 active;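 active = inhibition at least 30% at 10 µM, raw YFP signal under a set limit, fluorescence ratio 0.5 to 1.5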
Target sequence (Q9P0U3 419-644 limits assumed): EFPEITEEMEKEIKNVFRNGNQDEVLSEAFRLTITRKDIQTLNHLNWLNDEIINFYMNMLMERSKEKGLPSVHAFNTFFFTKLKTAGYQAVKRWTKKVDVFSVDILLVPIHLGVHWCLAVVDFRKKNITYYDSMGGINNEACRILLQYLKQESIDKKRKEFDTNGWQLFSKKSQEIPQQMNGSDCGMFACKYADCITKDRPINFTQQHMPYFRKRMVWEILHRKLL
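Test system: recombinant human SENP1 catalytic domain, His6-tagged / Medium: pH 8 Tris buffer with EDTA, NaCl, BME, BSA, NP40, catalase / Also added: SUMO1 FRET substrate flanked by Cypet and Ypet, 25 nM / Times: 50 min reaction at room temperature / Signal: FRET, CFP and YFP emission / Control set: no-enzyme low control and enzyme-plus-DMSO high control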
SENP8 block-2 – human SENP8 protease inhibitors, primary screen, biochemical, fluorescence, Nedd8 protein substrate, uHTS; inhibition, % at 20 µM; AID 602440, 2012; recombinant SENP8; 0.64% of 360,000 active; Sentrin-specific protease 8 (Homo sapiens), Q96LD8; in the data active = inhibition mostly above about 40%, no sharp cut-off; inactive = mostly below about 27%
SENP6 block – SENP6 protease inhibitors, primary screen, biochemical, luminescence, uHTS. Sentrin-specific protease 6 (Homo sapiens), Q9GZR1. Recombinant SENP6 catalytic domain, aminoluciferin luminescence. inhibition, % at 10 µM. 1.8% of 330,000 active. AID 2599, 2010;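 active = inhibition above about 50% at the single tested dose, limit read from the data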
SENP7 inh – SENP7 protease inhibitors, primary screen, biochemical, luminescence, uHTS | Sentrin-specific protease 7 (Homo sapiens), Q9BQF6 | recombinant SENP7, Z-RLRGG-aminoluciferin luminescence, 40 min | inhibition, % at 5 µM | 1.5% of 330,000 active;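 active = inhibition above about 50% at the single test dose, limit read from the data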
SENP8 conf – SENP8 protease inhibitors, retest, confirmation, biochemical, luminescence, single concentration. shares compounds with SENP7 inh. inhibition, % at 12.5 µM. Recombinant SENP8, Z-RLRGG-aminoluciferin luminescence, 60 min. AID 488912, 2010. 40% of 6,200 active;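 active = mean inhibition across replicates above about 50%, limit read from the data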
SENP6 confirm – SENP6 protease inhibitors, confirmation, biochemical, luminescence, single concentration. inhibition, % at 12.5 µM. shares compounds with SENP7 inh. recombinant SENP6, Z-RLRGG-aminoluciferin luminescence. 58% of 6,200 active
SENP7 confirm – SENP7 protease inhibitors, retest, confirmation, biochemical, luminescence, single concentration; shares compounds with SENP7 inh; recombinant SENP7, Z-RLRGG-aminoluciferin luminescence, 40 min; inhibition, % at 12.5 µM; 69% of 6,200 active
Casp3 SENP sel – caspase-3 protease inhibitors, confirmation, selectivity assay for SENP inhibitor project, biochemical, single concentration | inhibition, % at 12.5 µM | AID 488918, 2010 | 60% of 6,200 active | shares compounds with SENP7 inh | purified caspase-3, Z-DEVD-aminoluciferin luminescence, 60 min;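 active = mean inhibition above about 50%, limit read from the data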
Target sequence (P42574 28-227 limits assumed): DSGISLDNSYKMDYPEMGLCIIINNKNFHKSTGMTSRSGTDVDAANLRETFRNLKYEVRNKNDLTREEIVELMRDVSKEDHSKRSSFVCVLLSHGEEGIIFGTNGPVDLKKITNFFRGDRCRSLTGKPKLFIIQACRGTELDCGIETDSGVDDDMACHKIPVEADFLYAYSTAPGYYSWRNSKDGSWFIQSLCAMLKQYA
SENP luc ctr – interferes with luciferase luminescence in SENP counter-screen | shares compounds with SENP7 inh | Pre-incubated SENP8/Z-RLRGG-aminoluciferin, luciferase luminescence interference | inhibition, % at 12.5 µM | 39% of 6,200 active | AID 488919;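 active = mean inhibition above about 50% when retested at one dose, limit read from the data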
Each line names hits and unclear results; the compound was inactive in the other large screens (follow-up assays come after a bar, where shown). This is a sample that favours compounds with a hit; in the whole collection about 2.6% have one here.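 The calls were made as follows, unless noted: active = mean inhibition above about 50% in the one-dose retest (limit read from the data); inactive = the rest.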

O=C(O)C(Cc1ccccc1)N1Cc2ccccc2C1=O (stereo unspecified)	none
O=C(/C=C/c1cccs1)Nc1nncs1	none
NC1=C(Br)C(=O)c2ccccc2C1=O	SENP8 block-1 53.9, SENP8 block-2 104.3, SENP6 block 76.0 | SENP8 conf inactive | SENP6 confirm 63.2 | SENP7 confirm inactive | Casp3 SENP sel 77.9 | SENP luc ctr inactive
CCC(C)n1c(NC(=O)c2ccccc2)c(C#N)c2nc3ccccc3nc21 (stereo unspecified)	SENP8 block-1 65.9, SENP6 block 90.0 | SENP8 conf inactive | SENP6 confirm 69.0 | SENP7 confirm inactive | Casp3 SENP sel inactive | SENP luc ctr inactive
Fc1cccc2sc(N3CCCCC3)nc12	SENP6 block 59 | SENP8 conf inactive | SENP6 confirm inactive | SENP7 confirm 71 | Casp3 SENP sel inactive | SENP luc ctr inactive
COc1ccc(NS(=O)(=O)c2cccc(C(=O)NN=Cc3cc(Br)c(O)c(Br)c3)c2)cc1	none (no result: Platelet DG rel)
CCn1c(SCC(=O)N2CCCC2)nc2ccccc21	none
CCC(=O)NCCc1nc2cc(NC(=O)c3ccco3)ccc2n1C	none
c1ccc2c(C3=NNC(=NC4CC4)SC3)c[nH]c2c1	Platelet DG rel 56, SENP6 block 63 | SENP8 conf inactive | SENP6 confirm inactive | SENP7 confirm 81 | Casp3 SENP sel 80 | SENP luc ctr 67
N#CCCN(NC(=O)OCc1ccccc1)C(=O)OCc1ccccc1	none (no result: SENP8 block-1, Platelet DG rel, SENP6 block, SENP7 inh)
CC1=C(C(=O)c2ccccc2)C(c2ccc(O)cc2)NC(=S)N1 (stereo unspecified)	none
Cc1ccc(S(=O)(=O)CCSc2cccc(C(=O)Nc3ccccc3C(=O)O)c2)cc1	SENP8 block-1 65, SENP6 block 88 | SENP8 conf inactive | SENP6 confirm 76 | SENP7 confirm 92 | Casp3 SENP sel 60 | SENP luc ctr 85
CCOc1[nH]n(-c2ccccc2)c(=O)c1C=Nc1ccc(C)cc1	none
Clc1nc(-c2ccccn2)nc2scc(-c3ccccc3)c12	SENP8 block-1 68.4, SENP6 block 87.1 | SENP8 conf inactive | SENP6 confirm 52.0 | SENP7 confirm inactive | Casp3 SENP sel inactive | SENP luc ctr inactive
COc1ccc(C(=O)c2coc3ccc(OC(C)=O)cc23)cc1	SENP8 block-1 60 | SENP8 conf 58 | SENP6 confirm 55 | SENP7 confirm 66 | Casp3 SENP sel 50 | SENP luc ctr inactive
CCCNC(=O)C1(C)CCN(Cc2cc(-c3ccccc3)on2)C1 (stereo unspecified)	none (no result: SENP8 block-1, Platelet DG rel, SENP6 block, SENP7 inh)
Clc1ccccc1-c1nnc(-c2ccccc2Cl)o1	SENP8 block-1 77.0, SENP6 block 82.6 | SENP8 conf 79.2 | SENP6 confirm 82.9 | SENP7 confirm 93.9 | Casp3 SENP sel 69.0 | SENP luc ctr 50.2
CSc1ccccc1NC(=O)Nc1ccccc1	SENP8 block-1 66.1, SENP6 block 89.6, SENP7 inh 81.3 | SENP8 conf inactive | SENP6 confirm 82.1 | SENP7 confirm inactive | Casp3 SENP sel 83.3 | SENP luc ctr 82.9
CCOC(=O)COc1cc(N)c(Cl)cc1Cl	SENP8 block-1 80 | SENP8 conf inactive | SENP6 confirm inactive | SENP7 confirm inactive | Casp3 SENP sel inactive | SENP luc ctr inactive
CN(C(=O)CCNC(=O)Cn1cnc2ccccc2c1=O)c1ccccc1F	none
CCCCCCSC1=C(C#N)C(=O)NC2(CCCCC2)S1	SENP8 block-1 59.2 | SENP8 conf inactive | SENP6 confirm 86.9 | SENP7 confirm 94.5 | Casp3 SENP sel inactive | SENP luc ctr 88.5
COc1ccc(-c2cc3ccc(OCC(C)=O)cc3oc2=O)cc1OC	none
N/C(=N\OC(=O)c1ccc(F)cc1)c1ccccc1	SENP8 block-1 91, SENP6 block 97, SENP7 inh 98 | SENP8 conf 96 | SENP6 confirm 96 | SENP7 confirm 102 | Casp3 SENP sel 97 | SENP luc ctr 94
O=C(N/N=C/c1cc([N+](=O)[O-])ccc1O)C1CC1	none
O=c1oc(/C=C/c2ccccc2)nc2sc3c(c12)CCC3	SENP6 block 65.1 | SENP8 conf inactive | SENP6 confirm inactive | SENP7 confirm inactive | Casp3 SENP sel inactive | SENP luc ctr inactive
Cc1[nH]n(-c2ccc([N+](=O)[O-])cc2)c(=O)c1C=NCCN1CCN(C(=O)C(C)C)CC1	SENP8 block-1 62, SENP6 block 85, SENP7 inh 78 | SENP8 conf inactive | SENP6 confirm inactive | SENP7 confirm inactive | Casp3 SENP sel inactive | SENP luc ctr inactive
CC1(C)CC(=O)C(C=Nc2ccccc2)=C(O)C1	none
COc1ccc(OC)c(C(=O)c2c(C)oc3cc([N+](=O)[O-])c(O)c([N+](=O)[O-])c23)c1	none
CC(C)(C)N(Cc1ccccc1)C(=O)COC(=O)C1CC(=O)N(Cc2ccccc2)C1 (stereo unspecified)	none (no result: SENP8 block-1, Platelet DG rel, SENP6 block, SENP7 inh)
COc1ccc(N2CCN(C3CCCN(C(=O)C4=C(C)OCCO4)C3)CC2)cc1 (stereo unspecified)	none
Oc1cccc2c(NC(=S)Nc3ccc(OC(F)F)cc3)cccc12	SENP8 block-1 79.5, SENP6 block 93.9 | SENP8 conf inactive | SENP6 confirm inactive | SENP7 confirm inactive | Casp3 SENP sel inactive | SENP luc ctr inactive
CC1(C)Oc2ccc(NC(=O)C3COc4ccccc4O3)cc2O1 (stereo unspecified)	SENP6 block 66.2 | SENP8 conf 72.3 | SENP6 confirm 72.0 | SENP7 confirm 92.6 | Casp3 SENP sel 70.6 | SENP luc ctr 77.3
CC1C(c2ccccc2)=Nn2c(=O)n(-c3ccccc3)c(=O)n21 (stereo unspecified)	none (no result: SENP8 block-1, Platelet DG rel, SENP6 block, SENP7 inh)
